According to article PMC3237191 (FEBS letters, 2011):

Tests used:
DGKε (DGKε-His6) [1] = biological target: T1, DGKε (DGKε-His6) (Homo sapiens, UniProt P52429); assay: Triton X-100/DOPC mixed micelle assay with [γ-32P]-ATP; format: biochemical; conditions: 0.1 mM ATP; 15 mM Triton X-100; 22.5 mol% DOPC; lysate
T1 sequence (P52429 1-567): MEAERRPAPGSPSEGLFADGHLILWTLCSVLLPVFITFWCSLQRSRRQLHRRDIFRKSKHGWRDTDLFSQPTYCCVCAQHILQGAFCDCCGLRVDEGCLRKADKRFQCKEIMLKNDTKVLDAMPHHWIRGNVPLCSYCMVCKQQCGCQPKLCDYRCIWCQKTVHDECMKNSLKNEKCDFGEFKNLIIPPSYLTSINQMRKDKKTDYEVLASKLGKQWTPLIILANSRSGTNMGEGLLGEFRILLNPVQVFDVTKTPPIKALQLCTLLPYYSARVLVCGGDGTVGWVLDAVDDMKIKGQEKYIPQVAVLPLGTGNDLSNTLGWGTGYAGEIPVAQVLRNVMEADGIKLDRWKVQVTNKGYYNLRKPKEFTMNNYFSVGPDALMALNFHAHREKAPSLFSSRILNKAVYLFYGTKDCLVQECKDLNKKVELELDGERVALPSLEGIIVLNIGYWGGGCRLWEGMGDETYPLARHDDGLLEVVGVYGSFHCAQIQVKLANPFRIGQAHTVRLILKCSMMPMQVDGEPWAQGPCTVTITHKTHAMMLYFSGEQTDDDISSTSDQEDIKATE
Method in brief: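 Enzyme is the 100,000 g supernatant (30 min, 4 °C) of baculovirus-infected Sf21 cells expressing human DGKε-His6. Cells were lysed 10 min on ice in 1% NP-40, 20 mM Tris-HCl pH 7.5, 150 mM NaCl, 1 mM EDTA, phosphatase and protease inhibitors, then sonicated 5 min. DAG substrate was dried with DOPC into lipid films for the micelles, and DAG level was varied. Run in triplicate. Vmax and Km come from nonlinear regression of v0 versus [S] and from Hanes plots.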

DGKε (DGKε-His6) [2] = biological target: T1, DGKε (DGKε-His6); assay: Triton X-100/DOPC mixed micelle assay with [γ-32P]-ATP, nonlinear regression; format: biochemical; conditions: competitive; substrate 18:0/20:4-DAG; 0.1 mM ATP; 15 mM Triton X-100; lysate
Method in brief: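 DGKε-His6 was taken from the high-speed supernatant of NP-40-lysed, sonicated Sf21 cells infected with baculovirus. It phosphorylated 18:0/20:4-DAG or 20:4/20:4-DAG in Triton X-100/DOPC mixed micelles with [γ-32P]-ATP, with a phosphatidic acid species added as inhibitor. PA stock levels were set from measured phosphate content. Ki was fitted by nonlinear regression to a competitive inhibition model.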

Km (mol%) (DGKε (DGKε-His6) [1])	Ki, mol% (DGKε (DGKε-His6) [2]) [mol%]	SMILES
2.0 ± 0.7		CCCCC/C=C\C/C=C\C/C=C\C/C=C\CCCC(=O)O[C@@H](CO)COC(=O)CCCCCCCCCCCCCCCCC [18:0/20:4-DAG, 1-stearoyl-2-arachidonoyl-DAG]
3.5 ± 0.4		CCCCC/C=C\C/C=C\CCCCCCCC(=O)OC[C@H](CO)OC(=O)CCCCCCC/C=C\C/C=C\CCCCC [18:2/18:2-DAG]
2.0 ± 0.7		CCCCC/C=C\C/C=C\C/C=C\C/C=C\CCCC(=O)OC[C@H](CO)OC(=O)CCC/C=C\C/C=C\C/C=C\C/C=C\CCCCC [20:4/20:4-DAG, 1,2-diarachidonoyl-DAG]
	4.4 ± 1.0	CCCCC/C=C\C/C=C\C/C=C\C/C=C\CCCC(=O)OC[C@H](COP(=O)(O)O)OC(=O)CCC/C=C\C/C=C\C/C=C\C/C=C\CCCCC [20:4/20:4-PA]
